Columns and labels:
Type in all cases: functional
Conditions in all cases: read-out: Activity
[1] = test system: MCF7; assay: Cytotoxicity against human MCF7 cells assessed as cell growth at 10 uM
Summary of the method: (§1)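 NCI-60 screen: cells grown in RPMI 1640 with 5% FBS and 2 mM L-glutamine, plated at 5000–40,000 cells/well according to doubling time, and preincubated 24 h at 37 °C, 5% CO2. The single 10 µM dose (DMSO stock) was added, then incubated 48 h. Cells were TCA-fixed and stained with 0.4% SRB, read at 515 nm, and growth % calculated against time-zero and control plates.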

[2] = Cytotoxicity against human […] cells assessed as cell growth at 10 uM; summary of the method: as §1
[3] = test system: HOP-92; assay: Cytotoxicity against human HOP92 cells assessed as cell growth at 10 uM
Summary of the method: (§2)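 Single-dose NCI-60 screen at 10 µM. Cells were grown in RPMI 1640 with 5% FBS and 2 mM L-glutamine, then treated for 48 h at 37 °C. Protein was measured by SRB staining with absorbance at 515 nm. Percentage growth was recorded, and inhibition percentage was calculated as 100 minus growth percentage.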

[4] = test system: A549; assay: Cytotoxicity against human A549 cells assessed as cell growth at 10 uM; summary of the method: as §2
[5] = test system: NCI-H226; assay: Cytotoxicity against human NCI-H226 cells assessed as cell growth at 10 uM; summary of the method: as §1
[6] = test system: SK-OV-3; assay: Cytotoxicity against human SKOV3 cells assessed as cell growth at 10 uM; summary of the method: as §1
[7] = test system: Malme-3M; assay: Cytotoxicity against human MALME-3M cells assessed as cell growth at 10 uM; summary of the method: as §1
[8] = test system: EKVX; assay: Cytotoxicity against human EKVX cells assessed as cell growth at 10 uM; summary of the method: as §2
[9] = test system: SW-620; assay: Cytotoxicity against human SW620 cells assessed as cell growth at 10 uM; summary of the method: as §1
[10] = test system: SF-295; assay: Cytotoxicity against human SF295 cells assessed as cell growth at 10 uM; summary of the method: as §1
[11] = test system: NCI-H322M; assay: Cytotoxicity against human NCI-H322M cells assessed as cell growth at 10 uM; summary of the method: as §1
[12] = test system: HT-29; assay: Cytotoxicity against human HT-29 cells assessed as cell growth at 10 uM; summary of the method: as §2
[13] = test system: KM12; assay: Cytotoxicity against human KM12 cells assessed as cell growth at 10 uM; summary of the method: as §1
[14] = test system: MDA-MB-231; assay: Cytotoxicity against human MDA-MB-231 cells assessed as cell growth at 10 uM; summary of the method: as §1
[15] = test system: HCT-116; assay: Cytotoxicity against human HCT116 cells assessed as cell growth at 10 uM; summary of the method: as §2
[16] = test system: SK-MEL-2; assay: Cytotoxicity against human SK-MEL-2 cells assessed as cell growth at 10 uM; summary of the method: as §1
[17] = test system: CCRF-CEM; assay: Cytotoxicity against human CCRF-CEM cells assessed as cell growth at 10 uM; summary of the method: as §2
[18] = test system: HOP-62; assay: Cytotoxicity against human HOP62 cells assessed as cell growth at 10 uM; summary of the method: as §2
[19] = test system: HL-60(TB); assay: Cytotoxicity against human HL-60(TB) cells assessed as cell growth at 10 uM
Summary of the method: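 NCI 60-cell panel screen at a single concentration of 10 µM. Cells are grown in RPMI 1640 with 5% FBS and 2 mM L-glutamine and read by SRB protein staining at 515 nm. Percent growth is measured relative to time-zero and untreated controls; inhibition % is 100 minus growth %.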

[20] = test system: SNB-75; assay: Cytotoxicity against human SNB75 cells assessed as cell growth at 10 uM; summary of the method: as §1
[21] = test system: TK-10; assay: Cytotoxicity against human TK10 cells assessed as cell growth at 10 uM; summary of the method: as §1
[22] = test system: UACC-62; assay: Cytotoxicity against human UACC62 cells assessed as cell growth at 10 uM; summary of the method: as §1
[23] = test system: MDA-MB-468; assay: Cytotoxicity against human MDA-MB-468 cells assessed as cell growth at 10 uM; summary of the method: as §1
[24] = test system: SK-MEL-5; assay: Cytotoxicity against human SK-MEL-5 cells assessed as cell growth at 10 uM; summary of the method: as §1
[25] = test system: HCC 2998; assay: Cytotoxicity against human HCC2998 cells assessed as cell growth at 10 uM; summary of the method: as §2
[26] = test system: NCI-H23; assay: Cytotoxicity against human NCI-H23 cells assessed as cell growth at 10 uM; summary of the method: as §1
[27] = test system: U-251; assay: Cytotoxicity against human U251 cells assessed as cell growth at 10 uM; summary of the method: as §1
[28] = test system: SR; assay: Cytotoxicity against human SR cells assessed as cell growth at 10 uM; summary of the method: as §1
[29] = test system: CAKI-1; assay: Cytotoxicity against human Caki1 cells assessed as cell growth at 10 uM; summary of the method: as §2
[30] = test system: BT-549; assay: Cytotoxicity against human BT549 cells assessed as cell growth at 10 uM; summary of the method: as §2
[31] = test system: HCT-15; assay: Cytotoxicity against human HCT15 cells assessed as cell growth at 10 uM; summary of the method: as §2

COc1cc(C)cc(-c2nn(CC#N)cc2-c2ccnc(-c3ccc(Oc4ccccc4)cc3)c2)c1
growth at 10 µM [1]: 72.1%
growth at 10 µM [2]: 83%
growth at 10 µM [3]: 85.5%
growth at 10 µM [4]: 85.8%
growth at 10 µM [5]: 66.5%
growth at 10 µM [6]: 95.4%
growth at 10 µM [7]: 112%
growth at 10 µM [8]: 98.2%
growth at 10 µM [9]: 98.6%
growth at 10 µM [10]: 95.1%
growth at 10 µM [11]: 96.3%
growth at 10 µM [12]: 73.9%
growth at 10 µM [13]: 100%
growth at 10 µM [14]: 88.6%
growth at 10 µM [15]: 81.8%
growth at 10 µM [16]: 85.2%
growth at 10 µM [17]: 91.3%
growth at 10 µM [18]: 96.1%
growth at 10 µM [19]: 91.2%
growth at 10 µM [20]: 74.4%
growth at 10 µM [21]: 88.6%
growth at 10 µM [22]: 65.8%
growth at 10 µM [23]: 23.6%
growth at 10 µM [24]: 53.8%
growth at 10 µM [25]: 93.9%
growth at 10 µM [26]: 88.3%
growth at 10 µM [27]: 88.4%
growth at 10 µM [28]: 95.8%
growth at 10 µM [29]: 78.7%
growth at 10 µM [30]: 96.3%
growth at 10 µM [31]: 71%
